Data as given in ChEMBL document CHEMBL1132458, “Potent and selective inhibition of varicella-zoster virus (VZV) by nucleoside analogues with an unusual bicyclic base” (J Med Chem, 1999).

Assays:
Human alphaherpesvirus 3 [1] = assay: Compound was evaluated for the inhibition of VZV strains of YS; format: functional, organism-based
Human alphaherpesvirus 3 [2] = assay: Compound was evaluated for the inhibition of VZV strains of OKA; format: functional, organism-based
HEL [3] = assay: Compound was evaluated for the cytotoxicity against HEL cells; settings: Homo sapiens
Human alphaherpesvirus 3 [4] = assay: Compound was evaluated for the inhibition of VZV (TK-) thymidine kinases Strain 07; format: functional, organism-based
HEL [5] = assay: Compound was evaluated for the cytotoxicity against HEL cells; format: functional; settings: Homo sapiens
Human alphaherpesvirus 3 [6] = assay: Compound was evaluated for the inhibition of VZV (TK-) thymidine kinases Strain YS-R; format: functional, organism-based
Human alphaherpesvirus 3 [7] = assay: Compound was evaluated for the inhibition of VZV (TK-) thymidine kinase-deficient strain YS-R; format: functional, organism-based
Summary of the method: (§1)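 Confluent human embryonic lung (HEL) fibroblasts were infected with 20 PFU per well of virus for 1–2 h, and then residual virus was removed. Cells were then kept in MEM with 2% inactivated FCS, 1% L-glutamine and 0.3% sodium bicarbonate, plus serial compound concentrations. Plaques were scored after 5 days. EC50 is the concentration cutting plaque formation by 50% versus untreated control.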

Human alphaherpesvirus 3 [8] = assay: Compound was evaluated for the inhibition of VZV (TK-) thymidine kinase-deficient strain 07; format: functional, organism-based; summary of the method: as §1

| Structure (SMILES) | EC50 (Human alphaherpesvirus 3 [1]) [nM] | EC50 (Human alphaherpesvirus 3 [2]) [nM] | IC50 (HEL [3]) [nM] | EC50 (Human alphaherpesvirus 3 [4]) [nM] | MCC (HEL [5]) [µM] | EC50 (Human alphaherpesvirus 3 [6]) [nM] | EC50 (Human alphaherpesvirus 3 [7]) [nM] | EC50 (Human alphaherpesvirus 3 [8]) [nM] |
| --- | --- | --- | --- | --- | --- | --- | --- | --- |
| CCCCCCCCCCCc1cc2cn([C@H]3C[C@H](O)[C@@H](CO)O3)c(=O)nc2o1 | 500 | 500 | > 200000 | > 50000 | 200 | > 50000 | – | – |
| CCCCCCc1cc2cn([C@H]3C[C@H](O)[C@@H](CO)O3)c(=O)nc2o1 | 2800 | 1300 | > 200000 | – | 200 | – | > 50000 | > 50000 |
| CCCCCCCCCCc1cc2cn([C@H]3C[C@H](O)[C@@H](CO)O3)c(=O)nc2o1 | 8 | 15 | > 50000 | > 50000 | > 50 | > 50000 | – | – |
| O=c1[nH]c(=O)n([C@H]2C[C@H](O)[C@@H](CO)O2)cc1/C=C/Br [BRIVUDINE] | 6 | 3 | > 400000 | 144000 | > 150 | > 300000 | – | – |
| CCCCCCCCCc1cc2cn([C@H]3C[C@H](O)[C@@H](CO)O3)c(=O)nc2o1 | 20 | 20 | > 200000 | > 200000 | > 200 | > 200000 | – | – |
| CCCCCCCCCCCCc1cc2cn([C@H]3C[C@H](O)[C@@H](CO)O3)c(=O)nc2o1 | 1100 | 1300 | > 200000 | > 50000 | 50 | > 20000 | – | – |
| CCCCCCCc1cc2cn([C@H]3C[C@H](O)[C@@H](CO)O3)c(=O)nc2o1 | 390 | 170 | > 50000 | > 50000 | > 50 | > 50000 | – | – |
| CCCCCc1cc2cn([C@H]3C[C@H](O)[C@@H](CO)O3)c(=O)nc2o1 | 4600 | 3000 | > 50000 | – | > 50 | – | > 50000 | > 50000 |
| Nc1nc2c(ncn2COCCO)c(=O)[nH]1 [ACYCLOVIR] | – | – | > 200000 | – | > 200 | – | – | – |
| CCCCCCCCc1cc2cn([C@H]3C[C@H](O)[C@@H](CO)O3)c(=O)nc2o1 | 24 | 8 | > 50000 | > 50000 | > 50 | > 50000 | – | – |
